Here are results for 19 compounds from ChEMBL document CHEMBL1154746, “Anti-oxidant and anti-bacterial activities of novel N'-arylmethylidene-2-(3, 4-dimethyl-5, 5-dioxidopyrazolo[4,3-c][1,2]benzothiazin-2(4H)-yl) acetohydrazides” (2010).

≈ marks a conversion by molar mass, not a printed value.

As a reminder, the MIC is the lowest concentration that inhibits growth of the organism.

What all share (assay type): functional
Assay [1] is described as follows: Antioxidant activity assessed as superoxide radical scavenging activity measured as formazone formation by spectrophotometry relative to control. Also on record: concentration or dose not given beside the values. The procedure, abridged:
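NADH–NBT–PMS superoxide-generating mixture in 0.1 M phosphate buffer, pH 7.4, with reagents made up in buffer. Sample was added from a 1 mM DMSO solution. The reaction ran at room temperature, and superoxide formation was followed as blue formazan absorbance at 560 nm. Lower absorbance was read as higher scavenging.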

The subject of another assay is Escherichia coli. Kind of assay: Antimicrobial activity against Escherichia coli after 24 hrs by agar dilution technique. The procedure, abridged: (§1)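 Suspensions of E. coli, B. subtilis and Staphylococcus aureus were prepared at about 10⁵–10⁶ CFU/well, and test compounds were applied to the wells over a concentration range. MIC was taken as the lowest concentration with no apparent growth, disregarding a single colony or a faint haze from the inoculum.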
On the technique in general: Agar dilution tests growth on a series of plates holding different concentrations.

The test system of the next assay is Bacillus subtilis. In words: Antimicrobial activity against Bacillus subtilis after 24 hrs by agar dilution technique. The gist of the method:
as §1

A further assay has as its system Staphylococcus aureus. Kind of assay: Antimicrobial activity against Staphylococcus aureus after 24 hrs by agar dilution technique. The gist of the method: as §1

As for `Cc1c2c(nn1CC(=O)N/N=C/c1ccccc1[N+](=O)[O-])-c1ccccc1S(=O)(=O)N2C`, in assay [1], the Activity was 28.8%. Further, the MIC against Escherichia coli, against Bacillus subtilis and with Staphylococcus aureus was > 200 µg/mL each time.
With `Cc1c2c(nn1CC(=O)N/N=C/c1ccc(Cl)c(Cl)c1)-c1ccccc1S(=O)(=O)N2C`, the Activity in assay [1] stood at 51.5%. The minimal inhibitory concentration (MIC) with Escherichia coli, with Bacillus subtilis and against Staphylococcus aureus was > 200 µg/mL throughout.
For the compound `Cc1c2c(nn1CC(=O)N/N=C/c1ccsc1)-c1ccccc1S(=O)(=O)N2C`, in assay [1], the Activity stood at 16.5%. For the same compound, the results for the MIC in the assay with Escherichia coli, in the assay on Bacillus subtilis and with Staphylococcus aureus were 24 µg/mL (≈ 57.8 µM), 82 µg/mL (≈ 197 µM) and 61 µg/mL (≈ 147 µM), respectively.
On the same counts, the results for `COc1cccc(/C=N/NC(=O)Cn2nc3c(c2C)N(C)S(=O)(=O)c2ccccc2-3)c1` are 44.9%, 23 µg/mL (≈ 52.3 µM), 69 µg/mL (≈ 157 µM) and > 200 µg/mL.
The matching figures for `Cc1c2c(nn1CC(=O)N/N=C/c1ccc(Cl)cc1Cl)-c1ccccc1S(=O)(=O)N2C`: 48.7%, > 200 µg/mL, > 200 µg/mL and > 200 µg/mL.
For `Cc1c2c(nn1CC(=O)N/N=C/c1ccc(F)cc1)-c1ccccc1S(=O)(=O)N2C`, the Activity in assay [1] amounted to 17.4%. In addition, the minimum inhibitory concentration (MIC) with Escherichia coli, in the assay on Bacillus subtilis and in the assay with Staphylococcus aureus was > 200 µg/mL in each case.
Regarding `CN(C)[C@@H]1C(O)=C(C(N)=O)C(=O)[C@@]2(O)C(O)=C3C(=O)c4c(O)cccc4[C@@](C)(O)[C@H]3C[C@@H]12` [TETRACYCLINE], the MIC in the assay on Escherichia coli came out at 0.25 µg/mL (≈ 0.563 µM); against Bacillus subtilis it was 0.35 µg/mL (≈ 0.788 µM); with Staphylococcus aureus, 0.78 µg/mL (≈ 1.76 µM).
Turning to `Cc1c2c(nn1CC(=O)N/N=C/c1cccnc1)-c1ccccc1S(=O)(=O)N2C`, in assay [1], the Activity came out at 25.1%. Also, the minimal inhibitory concentration (MIC) against Escherichia coli is 27 µg/mL (≈ 65.8 µM); against Bacillus subtilis it was 95 µg/mL (≈ 231 µM); in the assay on Staphylococcus aureus, > 200 µg/mL.
On the same counts, the results for `Cc1c2c(nn1CC(=O)N/N=C/c1ccc([N+](=O)[O-])cc1)-c1ccccc1S(=O)(=O)N2C` are 23.7%, > 200 µg/mL, > 200 µg/mL and > 200 µg/mL.
On the same counts, the results for `Cc1c2c(nn1CC(=O)N/N=C/c1ccc(Cl)cc1)-c1ccccc1S(=O)(=O)N2C` are 23.3%, > 200 µg/mL, > 200 µg/mL and > 200 µg/mL.
On the same counts, the results for `Cc1c2c(nn1CC(=O)N/N=C/c1ccccc1Cl)-c1ccccc1S(=O)(=O)N2C` are 44.2%, > 200 µg/mL, > 200 µg/mL and > 200 µg/mL.
As for `COc1ccc(/C=N/NC(=O)Cn2nc3c(c2C)N(C)S(=O)(=O)c2ccccc2-3)c(OC)c1`, in assay [1], the Activity is 53.1%. Also, the values for the MIC with Escherichia coli, in the assay on Bacillus subtilis and in the assay with Staphylococcus aureus were 17 µg/mL (≈ 36.2 µM), > 200 µg/mL and > 200 µg/mL, respectively.
On to `CCOc1cc(/C=N/NC(=O)Cn2nc3c(c2C)N(C)S(=O)(=O)c2ccccc2-3)ccc1O`, for which, in assay [1], the Activity is 71.1%. In addition, the values for the MIC in the assay on Escherichia coli, in the assay with Bacillus subtilis and with Staphylococcus aureus were 11 µg/mL (≈ 23.4 µM), 47 µg/mL (≈ 100 µM) and > 200 µg/mL, respectively.
On the same counts, the results for `Cc1c2c(nn1CC(=O)N/N=C/c1ccccc1)-c1ccccc1S(=O)(=O)N2C` are 33.9%, 69 µg/mL (≈ 169 µM), > 200 µg/mL and > 200 µg/mL.
On the same counts, the results for `Cc1c2c(nn1CC(=O)N/N=C/c1cccc([N+](=O)[O-])c1)-c1ccccc1S(=O)(=O)N2C` are 52.2%, > 200 µg/mL, > 200 µg/mL and > 200 µg/mL.
The matching figures for `Cc1c2c(nn1CC(=O)N/N=C/c1ccc(O)cc1O)-c1ccccc1S(=O)(=O)N2C`: 98.3%, 5 µg/mL (≈ 11.3 µM), 39 µg/mL (≈ 88.3 µM) and > 200 µg/mL.
Consider `CCCOC(=O)c1cc(O)c(O)c(O)c1`, for which the Activity in assay [1] was 91.3%.
As for `Cc1c2c(nn1CC(=O)N/N=C/c1ccccn1)-c1ccccc1S(=O)(=O)N2C`, the Activity in assay [1] turned out to be 24%. The MIC is 28 µg/mL (≈ 68.2 µM) in the assay on Escherichia coli, 88 µg/mL (≈ 214 µM) against Bacillus subtilis and > 200 µg/mL with Staphylococcus aureus.
The matching figures for `Cc1c2c(nn1CC(=O)N/N=C/c1cccs1)-c1ccccc1S(=O)(=O)N2C`: 14.6%, 23 µg/mL (≈ 55.4 µM), 77 µg/mL (≈ 185 µM) and 55 µg/mL (≈ 132 µM).
